Here are results for 30 compounds from ChEMBL document CHEMBL1142933, “Rational design of novel, potent small molecule pan-selectin antagonists” (J Med Chem, 2007).

The target in one assay is T1, P-selectin (Homo sapiens, UniProt P16109).
T1 sequence (P16109 whole entry): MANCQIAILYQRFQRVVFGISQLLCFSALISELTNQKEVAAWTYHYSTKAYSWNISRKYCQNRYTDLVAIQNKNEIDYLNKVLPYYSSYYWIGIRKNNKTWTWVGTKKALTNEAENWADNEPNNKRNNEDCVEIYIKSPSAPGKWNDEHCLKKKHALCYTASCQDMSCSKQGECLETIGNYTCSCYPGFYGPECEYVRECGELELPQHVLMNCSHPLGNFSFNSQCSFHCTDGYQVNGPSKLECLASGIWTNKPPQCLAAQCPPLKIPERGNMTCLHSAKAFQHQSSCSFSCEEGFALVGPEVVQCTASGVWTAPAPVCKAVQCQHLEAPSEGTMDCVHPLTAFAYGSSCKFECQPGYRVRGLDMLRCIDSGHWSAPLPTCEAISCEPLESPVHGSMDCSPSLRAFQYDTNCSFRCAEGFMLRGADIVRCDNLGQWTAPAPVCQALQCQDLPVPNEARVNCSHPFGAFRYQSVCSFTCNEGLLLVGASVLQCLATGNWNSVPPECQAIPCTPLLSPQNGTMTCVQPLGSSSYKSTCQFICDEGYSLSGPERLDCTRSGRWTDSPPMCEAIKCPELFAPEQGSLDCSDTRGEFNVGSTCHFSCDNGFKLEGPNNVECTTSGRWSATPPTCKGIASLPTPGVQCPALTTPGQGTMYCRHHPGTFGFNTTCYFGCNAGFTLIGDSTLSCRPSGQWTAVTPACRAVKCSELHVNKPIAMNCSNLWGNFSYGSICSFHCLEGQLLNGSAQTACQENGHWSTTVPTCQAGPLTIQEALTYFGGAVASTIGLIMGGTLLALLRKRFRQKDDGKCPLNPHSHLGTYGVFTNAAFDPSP
Description: Inhibition of human P-selectin after 2 hrs. The method in brief: (§1)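 Biotinylated sLeX-tyrosine sulfate polyacrylamide complexed with streptavidin-peroxidase added with compound at varying concentrations (HEPES pH 7.4, 1 mM CaCl2, 1% DMSO), 2 h 37 °C. TMB read-out, OD 450 vs 620 nm.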

The target in another assay is T2, L-selectin (Homo sapiens, UniProt P14151).
T2 sequence (P14151 whole entry): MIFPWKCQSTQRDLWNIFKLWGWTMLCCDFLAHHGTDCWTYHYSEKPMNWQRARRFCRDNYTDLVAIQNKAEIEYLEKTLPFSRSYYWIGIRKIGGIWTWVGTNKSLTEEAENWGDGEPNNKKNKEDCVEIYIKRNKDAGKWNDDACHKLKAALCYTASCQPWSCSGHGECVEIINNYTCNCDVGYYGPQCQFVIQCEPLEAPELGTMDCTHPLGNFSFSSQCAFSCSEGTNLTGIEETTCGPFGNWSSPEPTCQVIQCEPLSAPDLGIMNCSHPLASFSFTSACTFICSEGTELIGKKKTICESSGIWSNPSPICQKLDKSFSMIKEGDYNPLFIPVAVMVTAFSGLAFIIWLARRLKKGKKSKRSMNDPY
The assay can be described thus: Inhibition of human L-selectin after 2 hrs. The method in brief:
as §1

Assay [1] deals with HL-60. Description: Inhibition of attachment of HL60 cells to P-selectin at 109 uM after 5 mins. The following applies: Homo sapiens, HL-60, 5 min. The class given is functional. In outline:
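Dishes coated with E- or P-selectin/Fc chimera, blocked with BSA, mounted in a parallel flow chamber run recirculating; HL-60 cells at 2.4 million/mL final. Mean inhibition as % of vehicle control from mean cells/field of at least two independent experiments.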

Another assay deals with T3, E-selectin (Homo sapiens, UniProt P16581).
T3 sequence (P16581 whole entry): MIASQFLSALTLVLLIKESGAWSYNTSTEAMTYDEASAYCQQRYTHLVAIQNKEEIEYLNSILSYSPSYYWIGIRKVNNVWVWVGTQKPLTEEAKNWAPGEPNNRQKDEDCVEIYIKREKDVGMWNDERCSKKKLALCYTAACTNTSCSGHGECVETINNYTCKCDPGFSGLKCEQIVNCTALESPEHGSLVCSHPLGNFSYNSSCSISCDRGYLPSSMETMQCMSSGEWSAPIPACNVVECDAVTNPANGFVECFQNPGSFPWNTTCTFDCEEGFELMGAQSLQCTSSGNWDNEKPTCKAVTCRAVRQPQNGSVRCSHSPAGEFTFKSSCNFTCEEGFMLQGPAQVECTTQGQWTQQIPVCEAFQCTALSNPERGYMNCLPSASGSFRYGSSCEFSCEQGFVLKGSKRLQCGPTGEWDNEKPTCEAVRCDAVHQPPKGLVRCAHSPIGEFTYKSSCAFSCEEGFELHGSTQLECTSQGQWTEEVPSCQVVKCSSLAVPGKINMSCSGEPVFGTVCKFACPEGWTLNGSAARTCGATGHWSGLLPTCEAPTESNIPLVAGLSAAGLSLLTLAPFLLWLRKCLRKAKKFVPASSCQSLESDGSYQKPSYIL
The assay can be described thus: Inhibition of human E-selectin after 2 hrs. The method in brief: as §1

Assay [2] relates to HL-60. The assay can be described thus: Inhibition of attachment of HL60 cells to E-selectin at 109 uM after 5 mins. The class given is functional. The following applies: Homo sapiens, HL-60, 5 min. The method in brief:
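Dishes coated with E- or P-selectin/Fc chimera, blocked with BSA, mounted in a parallel flow chamber run recirculating; HL-60 cells at 2.4 million/mL final. Cells attached after 5 min continuous flow at calculated shear 1 dyn/cm², with 109 µM compound or DMSO vehicle, counted in five low power fields. Mean inhibition as % of vehicle control from mean cells/field of at least two independent experiments.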

Molecules are shown by their SMILES. Some results are limits rather than exact numbers.

In general, IC50 refers to the concentration at which inhibition is half-maximal. Lower therefore signals greater potency. By inhibition is commonly meant the change of the read-out against control, counted positive when it falls. A low value points to little suppression. In the case of `O=C(Nc1ccccc1-c1ccc(C(=O)O)s1)c1cccc(-c2ccc(O)c(O)c2O)c1`, the IC50 against P-selectin was determined as 1.2 µM; on L-selectin, 1.6 µM; against E-selectin it was 61.4 µM. The inhibition at 109 µM with HL-60 [1] came out at 98%; in the assay with HL-60 [2], 53%.
As to `O=C(O)Cc1ccc(-c2ccccc2NC(=O)c2ccccc2-c2cc(O)c(O)c(O)c2)s1`, the 50% inhibitory concentration (IC50) on P-selectin came out at 212 µM; on L-selectin it was 244 µM; at E-selectin, 114 µM. In addition, in the assay with HL-60 [1], at 109 µM the inhibition was 25%.
As to `O=C(O)Cc1ccc(-c2cccc(NC(=O)c3cccc(-c4ccc(O)c(O)c4O)c3)c2)s1`, the IC50 is 0.74 µM on P-selectin, 1.1 µM against L-selectin and 15.7 µM against E-selectin. In addition, the inhibition at 109 µM was found to be 93% in the assay on HL-60 [1] and 58% in the assay with HL-60 [2].
In the case of `O=C(O)Cc1cccc(-c2ccccc2NC(=O)CCc2cc(O)c(O)c(O)c2)c1`, the values for the IC50 on P-selectin, against L-selectin and against E-selectin were 43.2 µM, 64.9 µM and 85.4 µM, respectively. For the same compound, the inhibition at 109 µM was found to be 22% with HL-60 [1] and 20% with HL-60 [2].
For the compound `O=C(O)Cc1cccc(NC(=O)Cc2cc(O)c(O)c(O)c2)c1`, the IC50 against L-selectin was more than 500 µM. Also, at 109 µM the inhibition with HL-60 [2] was 27%.
As for `O=C(O)Cc1cccc(-c2ccccc2O[C@H]2O[C@H](CO)[C@@H](O)[C@H](O)[C@@H]2O)c1`, the IC50 on P-selectin, at L-selectin and against E-selectin was more than 500 µM in each case. Also, 109 µM produced 34% inhibition in the assay with HL-60 [2].
For `O=C(O)Cc1ccc(-c2ccccc2NC(=O)CCCc2cc(O)c(O)c(O)c2)s1`, the IC50 against P-selectin turned out to be 53.9 µM; against L-selectin, 105 µM; against E-selectin, 52.4 µM.
As to `Cc1ccc(C(=O)O)cc1NC(=O)Cc1cc(O)c(O)c(O)c1`, the IC50 against P-selectin is 42.8 µM; against L-selectin, 64.5 µM; on E-selectin it was more than 500 µM. Moreover, the inhibition at 109 µM was found to be 24% in the assay on HL-60 [1] and 22% with HL-60 [2].
The corresponding values for `O=C(O)Cc1ccc(-c2ccccc2NC(=O)CCc2cc(O)c(O)c(O)c2)s1` are 10.2 µM, 13.6 µM, 41.9 µM, 11% and 35%.
As for `O=C(O)c1ccc(O)c(O)c1O`, the values for the IC50 against L-selectin and against E-selectin were 15.2 µM and more than 500 µM, respectively.
For `O=C(O)Cc1ccc(-c2ccccc2NC(=O)c2ccc(-c3ccc(O)c(O)c3O)cc2)s1`, the IC50 was 1.1 µM on P-selectin, 1.6 µM at L-selectin and 48 µM against E-selectin. Also, the inhibition at 109 µM with HL-60 [1] is 58%; in the assay on HL-60 [2], 33%.
For the compound `O=C(O)Cc1ccc(-c2ccccc2NC(=O)/C=C/c2ccc(O)c(O)c2O)s1`, the IC50 worked out at 3.4 µM on P-selectin, 4.3 µM against L-selectin and 57.2 µM on E-selectin. In addition, the inhibition at 109 µM in the assay on HL-60 [1] was determined as 56%.
On to `O=C(O)Cc1cccc(-c2ccccc2OC(=O)c2cc(O)c(O)c(O)c2)c1`, for which the IC50 at P-selectin was 0.87 µM; against L-selectin, 1.5 µM; against E-selectin, more than 500 µM. The inhibition at 109 µM is 35% in the assay on HL-60 [1] and 16% in the assay on HL-60 [2].
For `Cc1c(NC(=O)Cc2cc(O)c(O)c(O)c2)cccc1C(=O)O`, the IC50 on P-selectin and against L-selectin was more than 500 µM in each case. Further, testing at 109 µM in the assay on HL-60 [2] gave an inhibition of 19%.
`O=C(O)Cc1ccc(-c2ccccc2NC(=O)Cc2ccc(O)c(O)c2O)s1` gave an IC50 against E-selectin of more than 500 µM. For the same compound, the inhibition at 109 µM in the assay with HL-60 [2] came to 26%.
`O=C(O)Cc1ccc(-c2ccccc2NC(=O)c2cccc(-c3ccc(O)c(O)c3O)c2)s1`: the figures for the inhibition at 109 µM in the assay with HL-60 [1] and with HL-60 [2] were 55% and 61%, respectively.
For `O=C(CCc1cc(O)c(O)c(O)c1)Nc1cccc(C(=O)O)c1`, the half-maximal inhibitory concentration (IC50) against P-selectin was determined as 19.6 µM; on L-selectin, 46.6 µM; against E-selectin it was 18.7 µM.
For `O=C(O)Cc1cccc(-c2ccccc2NC(=O)CCCNC(=O)c2cc(O)c(O)c(O)c2)c1`, the concentration for half-maximal inhibition (IC50) on P-selectin is 57.2 µM; on L-selectin, 154 µM; against E-selectin, more than 500 µM. Moreover, the inhibition at 109 µM with HL-60 [2] worked out at 29%.
Consider `O=C(CCc1cc(O)c(O)c(O)c1)N[C@H]1CC[C@H](C(=O)O)CC1`, for which the IC50 is 3.4 µM on P-selectin, 5.7 µM on L-selectin and 3.1 µM against E-selectin.
`O=C(O)Cc1cccc(-c2cc(CCCCCCc3ccc(O[C@H]4O[C@H](CO)[C@@H](O)[C@H](O)[C@@H]4O)c(-c4cccc(CC(=O)O)c4)c3)ccc2O[C@H]2O[C@H](CO)[C@@H](O)[C@H](O)[C@@H]2O)c1` [BIMOSIAMOSE]: at L-selectin, the IC50 was more than 500 µM. Also, the inhibition at 109 µM with HL-60 [1] worked out at 50%; in the assay on HL-60 [2] it was 28%.
Regarding `O=C(CCc1cc(O)c(O)c(O)c1)NCc1ccc(C(=O)O)cc1`, the inhibition at 109 µM in the assay on HL-60 [1] and with HL-60 [2] was 21% each time.
`CC(=O)N[C@H]1[C@H]([C@H](O)[C@H](O)CO)O[C@@](O[C@H]2[C@@H](O)[C@@H](CO)O[C@@H](O[C@@H]([C@H](O[C@@H]3O[C@@H](C)[C@@H](O)[C@@H](O)[C@@H]3O)[C@H](C=O)NC(C)=O)[C@H](O)CO)[C@@H]2O)(C(=O)O)C[C@@H]1O` [SIALYL LEWIS X]: the half-maximal inhibitory concentration (IC50) against P-selectin is more than 4000 µM; against L-selectin it was more than 4000 µM; against E-selectin it was 134 µM. The compound also had an inhibition at 109 µM with HL-60 [2] of 32%.
Consider `Cc1cc(O)c(O)c(O)c1`, for which the IC50 was determined as 31.8 µM against P-selectin, 38.5 µM against L-selectin and 31.7 µM at E-selectin.
Turning to `O=C(O)Cc1cccc(-c2ccccc2NC(=O)Cc2cc(O)c(O)c(O)c2)c1`, the inhibition at 109 µM amounted to 22% with HL-60 [1] and 18% in the assay with HL-60 [2].
Consider `O=C(O)Cc1ccc(-c2ccccc2NC(=O)CCc2ccc(O)c(O)c2O)s1`, for which the IC50 on P-selectin is 28.6 µM; on L-selectin, 85.8 µM; against E-selectin, more than 500 µM.
On the same counts, the results for `O=C(O)c1cc(O)c(O)c(O)c1` [GALLIC ACID] are 19.1 µM, 27.6 µM and more than 500 µM.
In the case of `O=C(O)Cc1cccc(NC(=O)CCc2cc(O)c(O)c(O)c2)c1`, the inhibition at 109 µM with HL-60 [2] was 19%.
`O=C(O)Cc1ccc(-c2ccccc2NC(=O)Cc2cccc(-c3ccc(O)c(O)c3O)c2)s1`: the figures for the IC50 on P-selectin, against L-selectin and against E-selectin were 3.6 µM, 9.7 µM and more than 500 µM, respectively. In addition, the inhibition at 109 µM in the assay with HL-60 [1] turned out to be 58%.
Turning to `O=C(Cc1cc(O)c(O)c(O)c1)NCc1ccc(C(=O)O)cc1`, the results for the inhibition at 109 µM with HL-60 [1] and with HL-60 [2] were 20% and 16%, respectively.
Regarding `Cc1ccc(C(=O)O)cc1NC(=O)CCc1cc(O)c(O)c(O)c1`, the IC50 at P-selectin worked out at 2.9 µM; at L-selectin, 4.2 µM.
